Test results as given in ChEMBL document CHEMBL3751835, “Discovery of the imidazole-derived GPR40 agonist AM-3189” (Bioorg Med Chem Lett, 2016).
pEC50: −log10 of the molar value. Calls of active or inactive are those of the source. The calls are words filed in the database; no cut-off is given here.

Tests used:
[1] = Clearance in mouse at 1 mg/kg, iv; type: ADME, organism-based; conditions: in vivo
Outline: (§1)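 Oral doses given as a suspension in aqueous 1% Tween 80 in 1% methylcellulose; IV doses formulated in 10% N,N-dimethylacetamide, 10% ethanol, 30% propylene glycol, 50% sterile water. Animals per species: mouse n = 2 (plasma from two mice at each time point), rat n = 2, dog n = 3, cynomolgus monkey n = 3.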

[2] = Clearance in dog at 0.5 mg/kg, iv; type: ADME, organism-based, Canis lupus familiaris; conditions: in vivo; outline: as §1
[3] = Clearance in cynomolgus monkey at 0.5 mg/kg, iv; type: ADME, organism-based, Macaca fascicularis; conditions: in vivo; outline: as §1
[4] = Half life in mouse at 1 mg/kg, iv; type: ADME, organism-based; conditions: in vivo; outline: as §1
[5] = Volume of distribution at steady state in mouse at 1 mg/kg, iv; type: ADME, organism-based; conditions: in vivo, read-out: Vdss; outline: as §1
[6] = Oral bioavailability in dog at 2 mg/kg; type: ADME, organism-based, Canis lupus familiaris; conditions: in vivo; outline: as §1
[7] = Oral bioavailability in cynomolgus monkey at 5 mg/kg; type: ADME, organism-based, Macaca fascicularis; conditions: in vivo; outline: as §1
[8] = Cmax in mouse at 5 mg/kg, po; type: ADME, organism-based; set-up: dose 5 mg/kg, route oral; conditions: in vivo; outline: as §1
[9] = Cmax in rat at 2 mg/kg, po; type: ADME, organism-based; set-up: dose 2 mg/kg, route oral; conditions: in vivo; outline: as §1
[10] = Cmax in dog at 2 mg/kg, po; type: ADME, organism-based, Canis lupus familiaris; set-up: dose 2 mg/kg, route oral; conditions: in vivo; outline: as §1
MDR1 [11] = assay: Permeability across apical to basolateral side in MDCK cells expressing MDR1; type: ADME, cell-based, Canis lupus familiaris; conditions: dog, read-out: permeability
MDR1 [12] = assay: Permeability across basolateral to apical side in MDCK cells expressing MDR1; type: ADME, cell-based, Canis lupus familiaris; conditions: dog, read-out: permeability
MDR1 [13] = assay: Efflux ratio of permeability from basolateral to apical over apical basolateral side in MDCK cells expressing MDR1; type: ADME, cell-based, Canis lupus familiaris; conditions: dog
Pancreatic islet [14] = assay: Induction of insulin release in human pancreatic islets; type: functional
Pancreatic islet [15] = assay: Induction of glucose-stimulated insulin release in human GPR40 knock-in mouse pancreatic islets by insulin ELISA in presence of 0.1% human serum albumin and glucose; type: functional
Outline: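 Islets were isolated from knock-in mice in which the mouse GPR40 gene is replaced by human GPR40. Glucose-stimulated insulin secretion was measured in buffer containing 16.7 mM glucose and 0.1% human serum albumin.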

[16] = target: Free fatty acid receptor 1 (Rattus norvegicus) (UniProt Q8K3T4); assay: Agonist activity at rat GPR40 in presence of 0.01% human serum albumin relative to AMG 837
Free fatty acid receptor 1 (Rattus norvegicus), sequence (Q8K3T4 whole entry): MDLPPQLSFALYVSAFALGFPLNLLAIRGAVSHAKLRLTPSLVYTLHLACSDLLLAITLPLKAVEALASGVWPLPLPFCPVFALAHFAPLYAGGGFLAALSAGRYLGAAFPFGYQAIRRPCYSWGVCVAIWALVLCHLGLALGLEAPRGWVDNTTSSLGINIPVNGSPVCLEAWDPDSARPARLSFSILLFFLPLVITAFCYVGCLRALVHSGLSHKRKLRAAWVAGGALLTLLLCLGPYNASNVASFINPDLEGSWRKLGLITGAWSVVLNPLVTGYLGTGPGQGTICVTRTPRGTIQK

[17] = Agonist activity at dog GPR40 in presence of 0.01% human serum albumin; set-up: species or system Canis lupus familiaris
Canis lupus familiaris = species on record: Canis lupus familiaris; assay: Agonist activity at dog GPR40 in presence of 0.01% human serum albumin relative to AMG 837
[18] = target: Free fatty acid receptor 1 (Macaca fascicularis, UniProt Q76JV1); assay: Agonist activity at cynomolgus monkey GPR40 in presence of 0.01% human serum albumin relative to AMG 837
Free fatty acid receptor 1, sequence (Q76JV1 whole entry): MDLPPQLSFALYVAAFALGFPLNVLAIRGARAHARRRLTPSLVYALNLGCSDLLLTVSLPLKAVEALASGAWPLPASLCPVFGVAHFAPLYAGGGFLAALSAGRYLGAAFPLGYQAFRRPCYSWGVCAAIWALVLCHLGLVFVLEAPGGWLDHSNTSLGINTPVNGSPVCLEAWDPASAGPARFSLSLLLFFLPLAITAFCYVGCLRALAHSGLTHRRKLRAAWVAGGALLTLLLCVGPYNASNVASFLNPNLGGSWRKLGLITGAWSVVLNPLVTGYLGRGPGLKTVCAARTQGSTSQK

[19] = target: Free fatty acid receptor 1 (Macaca fascicularis) (UniProt Q76JV1); assay: Agonist activity at cynomolgus monkey GPR40 in presence of 0.01% human serum albumin relative to AMG 837 relative to AMG 837
Free fatty acid receptor 1 (Macaca fascicularis), sequence (Q76JV1 whole entry): as above

Mus musculus [20] = assay: Reduction of blood glucose AUC in human islet transplanted nude chimeric mouse at 1 and 10 mg/kg, po administered 1 hr prior to glucose challenge by OGTT; type: functional, organism-based
Outline: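 Nude mice had their endogenous pancreatic β-cells ablated with streptozotocin and were rescued to euglycemia by human islets transplanted under the kidney capsule. Compound was dosed before a glucose challenge, and the glucose AUC was determined.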

Mus musculus [21] = assay: Reduction of blood glucose AUC in human GPR40 knock-in chimeric mouse at 30 mg/kg, po administered 1 hr prior to glucose challenge by OGTT; type: functional, organism-based
Outline: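 Female human GPR40 knock-in mice, 28 weeks old, fasted 6 h, then dosed by oral gavage with compound formulated in 1% methylcellulose, 1% Tween-80. Glucose 2 g/kg was given by oral gavage 1 h after the drug. Blood glucose was read from tail-vein samples at several time points with a glucometer.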

[22] = Ratio of drug level in brain to plasma in rat at 5 mg/kg, po after 3 hrs; type: ADME, organism-based
[23] = target: T1, Peroxisome proliferator-activated receptor delta (Homo sapiens) (UniProt Q03181); assay: Activity at PPARdelta (unknown origin) by cell based assay
T1 sequence (whole entry): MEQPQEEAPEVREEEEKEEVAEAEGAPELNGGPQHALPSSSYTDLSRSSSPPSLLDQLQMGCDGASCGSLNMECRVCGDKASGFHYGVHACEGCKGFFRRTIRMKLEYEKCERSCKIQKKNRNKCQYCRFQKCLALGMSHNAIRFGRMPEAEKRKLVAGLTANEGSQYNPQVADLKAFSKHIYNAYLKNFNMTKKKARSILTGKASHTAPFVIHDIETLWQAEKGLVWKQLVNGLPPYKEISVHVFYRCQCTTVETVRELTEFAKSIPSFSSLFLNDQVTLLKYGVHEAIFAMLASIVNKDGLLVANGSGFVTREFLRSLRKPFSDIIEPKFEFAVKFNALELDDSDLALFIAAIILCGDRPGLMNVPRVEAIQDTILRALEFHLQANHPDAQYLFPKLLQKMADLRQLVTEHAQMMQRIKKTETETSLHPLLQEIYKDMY

[24] = target: T2, Peroxisome proliferator-activated receptor gamma (Homo sapiens) (UniProt P37231); assay: Activity at PPARgamma (unknown origin) by cell based assay
T2 sequence (whole entry): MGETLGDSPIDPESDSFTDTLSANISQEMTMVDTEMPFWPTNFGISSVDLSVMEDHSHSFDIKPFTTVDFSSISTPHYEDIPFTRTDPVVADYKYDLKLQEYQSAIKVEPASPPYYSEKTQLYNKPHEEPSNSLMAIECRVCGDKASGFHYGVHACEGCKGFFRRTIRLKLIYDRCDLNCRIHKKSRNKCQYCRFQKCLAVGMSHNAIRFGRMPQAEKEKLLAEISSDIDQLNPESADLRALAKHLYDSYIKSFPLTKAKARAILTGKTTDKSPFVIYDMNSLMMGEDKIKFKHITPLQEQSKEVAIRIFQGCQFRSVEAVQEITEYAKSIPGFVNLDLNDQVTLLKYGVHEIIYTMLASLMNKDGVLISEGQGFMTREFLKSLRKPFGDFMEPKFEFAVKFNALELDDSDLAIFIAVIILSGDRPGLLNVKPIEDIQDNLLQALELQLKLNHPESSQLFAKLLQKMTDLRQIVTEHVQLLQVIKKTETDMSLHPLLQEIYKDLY

[25] = target: T3, Free fatty acid receptor 1 (Sus scrofa) (UniProt F1RM69); assay: Agonist activity at pig GPR40 in presence of 0.01% human serum albumin
T3 sequence (whole entry): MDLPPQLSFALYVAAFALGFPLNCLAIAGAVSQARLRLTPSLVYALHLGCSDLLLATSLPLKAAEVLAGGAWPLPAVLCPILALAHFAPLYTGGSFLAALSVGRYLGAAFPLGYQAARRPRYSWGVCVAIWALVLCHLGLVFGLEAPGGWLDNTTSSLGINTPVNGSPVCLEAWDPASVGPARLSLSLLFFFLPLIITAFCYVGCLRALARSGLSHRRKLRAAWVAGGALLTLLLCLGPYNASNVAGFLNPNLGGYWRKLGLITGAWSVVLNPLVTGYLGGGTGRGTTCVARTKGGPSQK

[26] = system: GPR40 (hamster, Mesocricetus auratus); assay: Agonist activity at hamster GPR40 in presence of 0.01% human serum albumin

SMILES: Cc1cc(Cl)ccc1-c1cccc(COc2ccc([C@H](CC(=O)O)c3nccn3C)cc2)c1
- clearance [1]: 2.83 mL/min/kg
- clearance [2]: 2.5 mL/min/kg
- clearance [3]: 4.5 mL/min/kg
- half-life [4]: 1.5 h
- Vd [5]: 0.78 L/kg
- bioavailability [6]: 66%
- bioavailability [7]: 34%
- Cmax [8]: 4.89 µM
- Cmax [9]: 0.77 µM
- Cmax [10]: 4.4 µM
- Papp A→B (MDR1 [11]): 1.4 ×10⁻⁶ cm/s
- Papp B→A (MDR1 [12]): 31 ×10⁻⁶ cm/s
- efflux ratio (MDR1 [13]): 22
- Activity (Pancreatic islet [14]): Active
- Activity (Pancreatic islet [15]): Active
- Emax [16]: 41%
- pEC50 [17]: 7.43
- Emax (Canis lupus familiaris): 37%
- pEC50 [18]: 7.54
- Emax [19]: 96%
- Activity (Mus musculus [20]): Active
- Activity (Mus musculus [21]): Active
- Kp at 3 h [22]: 0.04
- Activity [23]: inactive
- Activity [24]: inactive
- Activity [25]: inactive
- Activity [26]: inactive
